ChEMBL document CHEMBL4196105, “Discovery of β-Arrestin Biased Ligands of 5-HT7R” (J Med Chem, 2018)
Calls of active or inactive are those of the source. The calls are words filed in the database; no cut-off is given here.

Legend:
[1] = target: T1, 5-hydroxytryptamine receptor 1A (Homo sapiens, UniProt P08908); assay: Displacement of [3H]LSD from human 5-HT1A receptor expressed in HEK cell membranes after 1.5 hrs by microbeta scintillation counting method
T1 sequence (P08908 whole entry): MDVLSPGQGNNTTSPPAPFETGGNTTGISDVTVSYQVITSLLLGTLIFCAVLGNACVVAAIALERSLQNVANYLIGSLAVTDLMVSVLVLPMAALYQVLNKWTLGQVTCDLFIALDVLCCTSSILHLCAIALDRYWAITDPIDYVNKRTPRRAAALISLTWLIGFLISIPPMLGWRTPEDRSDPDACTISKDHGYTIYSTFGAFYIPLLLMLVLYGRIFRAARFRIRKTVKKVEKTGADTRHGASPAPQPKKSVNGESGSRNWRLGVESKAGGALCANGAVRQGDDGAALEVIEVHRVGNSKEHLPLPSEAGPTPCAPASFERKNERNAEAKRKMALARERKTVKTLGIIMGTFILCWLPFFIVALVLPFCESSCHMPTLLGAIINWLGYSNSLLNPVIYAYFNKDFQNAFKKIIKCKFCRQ
How it was run: (§1)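 Radioligand binding performed by the NIMH Psychoactive Drug Screening Program. Crude membranes from cells expressing recombinant receptor, with [3H]LSD, in 50 mM Tris-HCl, 10 mM MgCl2, 1 mM EDTA, pH 7.4. Eleven test concentrations. Incubated 1.5 h at room temperature, protected from light. Filtered onto PEI-soaked GF/B filters, then scintillation counting. IC50 converted to Ki; at least three experiments in triplicate.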

[2] = target: 5-hydroxytryptamine receptor 1B (Homo sapiens, UniProt P28222); assay: Displacement of [3H]LSD from human 5-HT1B receptor expressed in HEK cell membranes after 1.5 hrs by microbeta scintillation counting method; how it was run: as §1
Chain of 5-hydroxytryptamine receptor 1B (P28222 whole entry): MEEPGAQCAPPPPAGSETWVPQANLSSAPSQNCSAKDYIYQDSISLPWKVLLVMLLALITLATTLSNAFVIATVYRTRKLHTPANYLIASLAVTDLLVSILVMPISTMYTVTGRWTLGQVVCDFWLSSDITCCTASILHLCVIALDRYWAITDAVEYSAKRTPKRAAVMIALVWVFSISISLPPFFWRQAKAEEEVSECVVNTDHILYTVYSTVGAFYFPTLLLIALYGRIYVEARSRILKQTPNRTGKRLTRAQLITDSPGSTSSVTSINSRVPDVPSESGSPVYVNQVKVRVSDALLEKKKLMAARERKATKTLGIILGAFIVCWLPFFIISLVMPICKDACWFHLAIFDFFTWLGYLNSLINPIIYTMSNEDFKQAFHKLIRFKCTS

[3] = target: 5-hydroxytryptamine receptor 1D (Homo sapiens, UniProt P28221); assay: Displacement of [3H]LSD from human 5-HT1D receptor expressed in HEK cell membranes after 1.5 hrs by microbeta scintillation counting method; how it was run: as §1
Chain of 5-hydroxytryptamine receptor 1D (P28221 whole entry): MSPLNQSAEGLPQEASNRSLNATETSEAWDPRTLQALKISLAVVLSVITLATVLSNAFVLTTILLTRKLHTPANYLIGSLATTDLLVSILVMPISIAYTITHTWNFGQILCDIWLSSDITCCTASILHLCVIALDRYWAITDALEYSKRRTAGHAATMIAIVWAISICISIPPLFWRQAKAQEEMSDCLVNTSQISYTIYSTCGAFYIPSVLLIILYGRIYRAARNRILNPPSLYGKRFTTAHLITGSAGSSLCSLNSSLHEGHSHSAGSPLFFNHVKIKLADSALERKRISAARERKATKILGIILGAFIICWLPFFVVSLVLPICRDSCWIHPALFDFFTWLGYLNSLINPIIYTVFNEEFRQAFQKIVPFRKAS

[4] = target: 5-hydroxytryptamine receptor 1E (Homo sapiens, UniProt P28566); assay: Displacement of [3H]LSD from human 5-HT1E receptor expressed in HEK cell membranes after 1.5 hrs by microbeta scintillation counting method; how it was run: as §1
Chain of 5-hydroxytryptamine receptor 1E (P28566 whole entry): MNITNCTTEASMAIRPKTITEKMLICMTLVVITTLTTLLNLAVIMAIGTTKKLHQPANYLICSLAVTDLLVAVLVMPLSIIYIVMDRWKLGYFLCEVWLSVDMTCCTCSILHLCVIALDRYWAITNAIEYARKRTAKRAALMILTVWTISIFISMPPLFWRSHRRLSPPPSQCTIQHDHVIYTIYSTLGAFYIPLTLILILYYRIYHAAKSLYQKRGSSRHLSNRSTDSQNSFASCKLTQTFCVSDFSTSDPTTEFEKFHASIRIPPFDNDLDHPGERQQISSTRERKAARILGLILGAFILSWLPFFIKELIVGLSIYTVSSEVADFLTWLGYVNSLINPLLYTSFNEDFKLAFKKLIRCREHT

[5] = target: 5-hydroxytryptamine receptor 2A (Homo sapiens, UniProt P28223); assay: Displacement of [3H]LSD from human 5-HT2A receptor expressed in HEK cell membranes after 1.5 hrs by microbeta scintillation counting method; how it was run: as §1
Chain of 5-hydroxytryptamine receptor 2A (P28223 whole entry): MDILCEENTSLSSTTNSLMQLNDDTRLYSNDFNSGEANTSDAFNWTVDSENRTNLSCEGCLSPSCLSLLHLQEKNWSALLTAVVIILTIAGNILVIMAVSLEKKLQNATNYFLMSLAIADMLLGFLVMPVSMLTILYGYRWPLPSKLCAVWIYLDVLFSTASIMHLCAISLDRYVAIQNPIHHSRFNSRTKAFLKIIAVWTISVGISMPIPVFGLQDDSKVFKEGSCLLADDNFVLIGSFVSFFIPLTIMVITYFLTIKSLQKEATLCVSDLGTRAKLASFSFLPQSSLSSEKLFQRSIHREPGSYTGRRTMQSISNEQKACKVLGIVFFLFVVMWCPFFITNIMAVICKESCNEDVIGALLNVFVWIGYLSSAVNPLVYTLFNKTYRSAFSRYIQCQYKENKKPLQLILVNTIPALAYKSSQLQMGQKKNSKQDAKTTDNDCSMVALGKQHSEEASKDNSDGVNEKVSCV

[6] = target: 5-hydroxytryptamine receptor 2B (Homo sapiens, UniProt P41595); assay: Displacement of [3H]LSD from human 5-HT2B receptor expressed in HEK cell membranes after 1.5 hrs by microbeta scintillation counting method
Chain of 5-hydroxytryptamine receptor 2B (P41595 whole entry): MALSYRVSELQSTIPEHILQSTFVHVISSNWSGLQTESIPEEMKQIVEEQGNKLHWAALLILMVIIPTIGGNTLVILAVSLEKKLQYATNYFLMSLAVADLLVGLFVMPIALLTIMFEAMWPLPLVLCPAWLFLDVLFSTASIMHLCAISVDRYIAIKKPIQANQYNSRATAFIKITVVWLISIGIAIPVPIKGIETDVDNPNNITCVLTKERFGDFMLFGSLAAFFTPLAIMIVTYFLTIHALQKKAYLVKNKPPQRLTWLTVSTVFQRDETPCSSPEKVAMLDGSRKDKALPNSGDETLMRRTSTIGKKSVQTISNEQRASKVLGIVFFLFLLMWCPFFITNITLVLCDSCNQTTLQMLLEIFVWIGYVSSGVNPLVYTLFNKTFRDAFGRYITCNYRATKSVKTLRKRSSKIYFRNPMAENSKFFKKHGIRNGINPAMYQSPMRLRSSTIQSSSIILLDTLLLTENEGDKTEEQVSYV

[7] = target: T2, 5-hydroxytryptamine receptor 2C (Homo sapiens, UniProt P28335); assay: Displacement of [3H]LSD from human 5-HT2C receptor expressed in HEK cell membranes after 1.5 hrs by microbeta scintillation counting method; how it was run: as §1
T2 sequence (P28335 whole entry): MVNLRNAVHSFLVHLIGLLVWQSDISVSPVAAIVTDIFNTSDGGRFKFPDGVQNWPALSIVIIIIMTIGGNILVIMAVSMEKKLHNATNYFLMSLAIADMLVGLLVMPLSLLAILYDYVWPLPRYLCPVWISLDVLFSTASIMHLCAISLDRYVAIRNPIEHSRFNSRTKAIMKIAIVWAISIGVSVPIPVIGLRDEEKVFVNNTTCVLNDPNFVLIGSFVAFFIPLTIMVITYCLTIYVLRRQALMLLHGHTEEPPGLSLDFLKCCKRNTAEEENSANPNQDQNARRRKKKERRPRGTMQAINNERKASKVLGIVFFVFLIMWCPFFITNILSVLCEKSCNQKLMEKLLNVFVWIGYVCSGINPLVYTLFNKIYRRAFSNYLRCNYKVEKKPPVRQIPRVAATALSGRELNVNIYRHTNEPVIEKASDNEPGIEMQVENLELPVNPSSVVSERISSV

[8] = target: T3, 5-hydroxytryptamine receptor 3A (Homo sapiens, UniProt P46098); assay: Displacement of [3H]LSD from human 5-HT3 receptor expressed in HEK cell membranes after 1.5 hrs by microbeta scintillation counting method; how it was run: as §1
T3 sequence (P46098 whole entry): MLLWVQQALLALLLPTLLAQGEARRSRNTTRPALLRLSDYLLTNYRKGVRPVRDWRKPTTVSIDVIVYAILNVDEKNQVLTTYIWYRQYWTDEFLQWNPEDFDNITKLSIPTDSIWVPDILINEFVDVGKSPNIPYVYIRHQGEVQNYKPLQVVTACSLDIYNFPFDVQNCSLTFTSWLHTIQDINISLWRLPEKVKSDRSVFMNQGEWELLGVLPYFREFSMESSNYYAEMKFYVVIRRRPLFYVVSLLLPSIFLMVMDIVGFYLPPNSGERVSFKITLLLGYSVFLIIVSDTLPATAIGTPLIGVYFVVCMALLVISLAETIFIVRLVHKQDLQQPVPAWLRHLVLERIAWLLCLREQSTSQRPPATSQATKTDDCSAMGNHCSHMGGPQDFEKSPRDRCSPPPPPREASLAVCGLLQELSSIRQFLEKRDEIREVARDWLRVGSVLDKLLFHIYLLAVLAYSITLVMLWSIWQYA

[9] = target: 5-hydroxytryptamine receptor 4 (Homo sapiens, UniProt Q13639); assay: Displacement of [3H]LSD from human 5-HT4 receptor expressed in HEK cell membranes after 1.5 hrs by microbeta scintillation counting method; how it was run: as §1
Chain of 5-hydroxytryptamine receptor 4 (Q13639 whole entry): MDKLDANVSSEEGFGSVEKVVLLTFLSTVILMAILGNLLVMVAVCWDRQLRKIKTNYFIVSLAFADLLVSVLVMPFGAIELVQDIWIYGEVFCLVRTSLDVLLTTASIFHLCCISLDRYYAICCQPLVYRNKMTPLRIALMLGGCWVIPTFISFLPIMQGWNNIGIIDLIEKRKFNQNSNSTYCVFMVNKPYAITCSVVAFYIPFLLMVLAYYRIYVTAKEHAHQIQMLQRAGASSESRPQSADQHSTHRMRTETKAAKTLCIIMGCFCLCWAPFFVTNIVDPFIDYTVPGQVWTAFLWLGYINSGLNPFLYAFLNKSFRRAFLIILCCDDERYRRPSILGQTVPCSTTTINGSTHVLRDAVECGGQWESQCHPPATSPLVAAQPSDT

[10] = target: 5-hydroxytryptamine receptor 5A (Homo sapiens, UniProt P47898); assay: Displacement of [3H]LSD from human 5-HT5A receptor expressed in HEK cell membranes after 1.5 hrs by microbeta scintillation counting method; how it was run: as §1
Chain of 5-hydroxytryptamine receptor 5A (P47898 whole entry): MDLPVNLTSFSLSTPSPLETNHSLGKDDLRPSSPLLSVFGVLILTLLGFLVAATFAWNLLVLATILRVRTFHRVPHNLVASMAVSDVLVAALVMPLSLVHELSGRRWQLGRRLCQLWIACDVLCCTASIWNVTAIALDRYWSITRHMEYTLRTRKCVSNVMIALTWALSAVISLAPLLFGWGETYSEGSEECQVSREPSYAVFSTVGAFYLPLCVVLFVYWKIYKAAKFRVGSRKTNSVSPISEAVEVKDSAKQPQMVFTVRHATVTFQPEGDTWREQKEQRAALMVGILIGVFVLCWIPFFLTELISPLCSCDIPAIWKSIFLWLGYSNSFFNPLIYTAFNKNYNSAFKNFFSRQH

[11] = target: 5-hydroxytryptamine receptor 6 (Homo sapiens, UniProt P50406); assay: Displacement of [3H]LSD from human 5-HT6 receptor expressed in HEK cell membranes after 1.5 hrs by microbeta scintillation counting method; how it was run: as §1
Chain of 5-hydroxytryptamine receptor 6 (P50406 whole entry): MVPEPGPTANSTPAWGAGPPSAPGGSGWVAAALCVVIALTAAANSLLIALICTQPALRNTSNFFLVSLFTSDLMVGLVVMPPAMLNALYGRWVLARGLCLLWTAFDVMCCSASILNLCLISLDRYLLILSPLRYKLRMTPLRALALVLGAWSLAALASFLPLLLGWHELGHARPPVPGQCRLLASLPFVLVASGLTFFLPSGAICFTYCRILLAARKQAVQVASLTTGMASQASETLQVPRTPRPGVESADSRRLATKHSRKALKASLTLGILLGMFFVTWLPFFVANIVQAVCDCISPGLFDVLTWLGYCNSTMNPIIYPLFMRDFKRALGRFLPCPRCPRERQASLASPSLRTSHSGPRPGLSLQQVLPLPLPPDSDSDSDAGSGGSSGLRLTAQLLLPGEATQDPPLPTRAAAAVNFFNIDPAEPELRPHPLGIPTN

Homo sapiens [12] = species: Homo sapiens; assay: Selectivity index, ratio of Ki for human 5-HT2A receptor to Ki for human 5-HT7 receptor
How it was run: (§2)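 Selectivity index taken as Ki at the other 5-HT receptor subtype divided by Ki at 5-HT7R, each from [3H]LSD membrane binding run by the NIMH PDSP. Ki values are means of at least three experiments in triplicate.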

Homo sapiens [13] = species: Homo sapiens; assay: Selectivity index, ratio of Ki for human 5-HT2B receptor to Ki for human 5-HT7 receptor; how it was run: as §2
Homo sapiens [14] = species: Homo sapiens; assay: Selectivity index, ratio of Ki for human 5-HT2C receptor to Ki for human 5-HT7 receptor; how it was run: as §2
Homo sapiens [15] = species: Homo sapiens; assay: Selectivity index, ratio of Ki for human 5-HT3 receptor to Ki for human 5-HT7 receptor; how it was run: as §2
Homo sapiens [16] = species: Homo sapiens; assay: Selectivity index, ratio of Ki for human 5-HT5A receptor to Ki for human 5-HT7 receptor; how it was run: as §2
[17] = target: T4, 5-hydroxytryptamine receptor 7 (Homo sapiens, UniProt P34969); assay: Inverse agonist activity at human 5-HT7 receptor expressed in HEK293 cells assessed as decrease in Gs protein-mediated cAMP accumulation by luminescence-based assay; assay type: functional, cell-based
T4 sequence (P34969 whole entry): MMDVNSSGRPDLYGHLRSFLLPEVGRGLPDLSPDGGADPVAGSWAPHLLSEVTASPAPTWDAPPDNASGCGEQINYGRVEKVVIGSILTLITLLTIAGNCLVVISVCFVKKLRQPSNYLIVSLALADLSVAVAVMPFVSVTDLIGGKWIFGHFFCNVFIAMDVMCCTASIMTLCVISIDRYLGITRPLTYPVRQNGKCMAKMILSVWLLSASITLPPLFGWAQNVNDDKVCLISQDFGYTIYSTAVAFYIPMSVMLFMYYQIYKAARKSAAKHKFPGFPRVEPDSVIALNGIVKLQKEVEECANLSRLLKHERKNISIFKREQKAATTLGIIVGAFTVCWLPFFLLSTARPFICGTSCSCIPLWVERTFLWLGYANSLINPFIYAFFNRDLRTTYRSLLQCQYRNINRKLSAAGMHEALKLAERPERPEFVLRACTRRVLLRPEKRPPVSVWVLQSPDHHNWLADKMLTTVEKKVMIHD
How it was run: (§3)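 HEK293 cells transiently transfected by calcium phosphate with human 5-HT7R and GloSensor-22F cAMP biosensor. After 5-6 h recovery, loaded with GloSensor reagent in HBSS/20 mM HEPES, pH 7.4. Test compounds at 0.01 nM-100 μM final; antagonist mode uses 5-HT stimulation. Luminescence read. Data normalised to 5-HT or SB269970 (100%) and vehicle (0%). Three experiments, at least triplicate.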

[18] = target: T4, 5-hydroxytryptamine receptor 7; assay: Antagonist activity at human 5-HT7 receptor expressed in HEK293 cells assessed as inhibition of Gs protein-mediated cAMP accumulation by luminescence-based assay relative to SB269970; assay type: functional, cell-based; how it was run: as §3
[19] = target: T4, 5-hydroxytryptamine receptor 7; assay: Agonist activity at tTA containing TCS cleavage site-fused 5-HT7 receptor (unknown origin) expressed in tTA-dependent luciferase reporter/TEV-fused beta-arrestin2 expressing HTLA cells assessed as induction of beta-arrestin2 recruitment after 22 hrs by Tango assay relative to 5-HT; assay type: functional, cell-based
How it was run: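 HTLA cells (HEK293 stably expressing tTA-dependent luciferase reporter and β-arrestin2-TEV) transiently transfected with 5-HT7R-TCS-tTA. Plated in 1% dialysed FBS medium for 6 h, then given test compounds at 0.01 nM-100 μM final, about 22 h. Antagonist mode adds 1 μM 5-HT. BrightGlo luminescence read. Normalised to 5-HT (100%) and vehicle (0%). Three experiments, at least triplicate.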

[20] = target: T4, 5-hydroxytryptamine receptor 7; assay: Antagonist activity at tTA containing TCS cleavage site-fused 5-HT7 receptor (unknown origin) expressed in tTA-dependent luciferase reporter/TEV-fused beta-arrestin2 expressing HTLA cells assessed as inhibition of 5-HT-induced beta-arrestin2 recruitment after 22 hrs by Tango assay; assay type: functional, cell-based
[21] = target: T4, 5-hydroxytryptamine receptor 7
[22] = target: T4, 5-hydroxytryptamine receptor 7; remark: listed apart in the source
Mus musculus [23] = assay: Sleep promoting activity in C57B1/6J mouse assessed as decrease in total rapid eye movement sleep time at 30 mg/kg, ip measured over 8 hrs by electroencephalogram method; assay type: functional; design: scale not given: the % may be the effect or the level left
How it was run: (§4)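 Adult male C57Bl/6J mice, 10 weeks old, with parietal EEG screw electrodes implanted under ketamine. EEG and EMG recorded for 8 h from 9 AM, starting one day before dosing as baseline. On test day, 30 mg/kg i.p. at the start of the light phase, with EEG/EMG recorded for 8 h and scored in 2-h bins. n = 6-9 per group; mean ± SEM versus vehicle.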

Mus musculus [24] = assay: Sleep promoting activity in C57B1/6J mouse assessed as duration of total non-rapid eye movement sleep time at 30 mg/kg, ip measured over 8 hrs by electroencephalogram method (reference value: 252 +/- 22.7 mins); assay type: functional; how it was run: as §4
Homo sapiens [25] = species: Homo sapiens; assay: Selectivity index, ratio of Ki for human 5-HT1D receptor to Ki for human 5-HT7 receptor; how it was run: as §2
Homo sapiens [26] = species: Homo sapiens; assay: Selectivity index, ratio of Ki for human 5-HT1E receptor to Ki for human 5-HT7 receptor; how it was run: as §2
Homo sapiens [27] = species: Homo sapiens; assay: Selectivity index, ratio of Ki for human 5-HT6 receptor to Ki for human 5-HT7 receptor; how it was run: as §2
[28] = target: T4, 5-hydroxytryptamine receptor 7; assay: Displacement of [3H]LSD from human 5-HT7 receptor expressed in HEK cell membranes after 1.5 hrs by microbeta scintillation counting method
[29] = target: T4, 5-hydroxytryptamine receptor 7; assay: Displacement of [3H]LSD from human 5-HT7 receptor expressed in HEK cell membranes at 10 uM after 1.5 hrs by microbeta scintillation counting method
How it was run: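 [3H]LSD binding to recombinant 5-HT7R membranes in Tris-HCl/MgCl2/EDTA buffer, pH 7.4, 1.5 h at room temperature, filtration and scintillation counting. Percent inhibition at a single 10 μM test concentration.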

| SMILES | Ki [1] [nM] | Ki [2] [nM] | Ki [3] [nM] | Ki [4] [nM] | Ki [5] [nM] | Ki [6] [nM] | Ki [7] [nM] | Ki [8] [nM] | Ki [9] [nM] | Ki [10] [nM] | Ki [11] [nM] | Ratio Ki (Homo sapiens [12]) | Ratio Ki (Homo sapiens [13]) | Ratio Ki (Homo sapiens [14]) | Activity [17] | Imax [18] [%] | Emax [19] [%] | inhibition [20] | IC50 [21] [nM] | EC50 [22] [nM] | other results |
| --- | --- | --- | --- | --- | --- | --- | --- | --- | --- | --- | --- | --- | --- | --- | --- | --- | --- | --- | --- | --- | --- |
| Fc1ccc(-c2noc3c2CCNCC3)cc1 | > 10000 | > 10000 | > 10000 | > 10000 | 471 | 505 | 785 | 703 | > 10000 | 1230 | > 10000 | 8.9 | 9.5 | 14.8 | Active | 98 | 38.2 | inactive | 2460 | 135 | Ratio Ki (Homo sapiens [15]): 13.3; Ratio Ki (Homo sapiens [16]): 23.2 |
| CC1CCN(CC[C@H]2CCCN2S(=O)(=O)c2cccc(O)c2)CC1 |  |  |  |  |  |  |  |  |  |  |  |  |  |  | Active |  | < 20 |  |  |  | Activity (Mus musculus [23]): 37.1%; Time (Mus musculus [24]): 252 min |
| Cc1ccc(-c2n[nH]c3c2CCNCC3)cc1 | > 10000 | > 10000 | 165 | 890 | 159 | 106 | 296 | > 10000 | > 10000 | > 10000 | 109 | 3.4 | 2.3 | 6.3 | Active | 97.4 | 50.9 | inactive | 2560 | 165 | Ratio Ki (Homo sapiens [25]): 3.5; Ratio Ki (Homo sapiens [26]): 18.9; Ratio Ki (Homo sapiens [27]): 2.3 |
| Cc1ccccc1-c1noc2c1CCNCC2 |  |  |  |  |  |  |  |  |  |  |  |  |  |  |  |  |  |  |  |  | Ki [28]: > 10000 nM; inhibition [29]: < 50% |
| Clc1ccc(-c2noc3c2CCNCC3)cc1 | > 10000 | > 10000 | > 10000 | > 10000 | 399 | 247 | 1100 | 303 | > 10000 | > 10000 | 360 | 5.7 | 3.5 | 15.7 | Active | 94.9 | 47.1 | inactive | 3970 | 113 | Ratio Ki (Homo sapiens [15]): 4.3; Ratio Ki (Homo sapiens [27]): 5.1 |
